The results in this text go back to ChEMBL document CHEMBL4041542, “Synthesis and biological characterisation of ester and amide derivatives of fusidic acid as antiplasmodial agents” (Bioorg Med Chem Lett, 2017).

A value given as a limit tells only on which side of the number the result lay.

The test system of data set [1] is Plasmodium falciparum. Description: Potency index, ratio of fusidic acid IC50 to compound IC50 for chloroquine-resistant Plasmodium falciparum K1. In kind it is functional.
Data set [2] has as its system Plasmodium falciparum. Kind of data set: Antiplasmodial activity against chloroquine-sensitive Plasmodium falciparum NF54 by LDH assay. It counts as functional. The method, boiled down: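 In vitro test on the chloroquine-sensitive NF54 strain of P. falciparum, read out by the lactate dehydrogenase assay. Reported as IC50. Chloroquine and artesunate were included as reference drugs in all experiments.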

Data set [3] is described as follows: Selectivity index, ratio of IC50 for CHO cells to IC50 for chloroquine-sensitive Plasmodium falciparum NF54. In kind it is toxicity. The following applies: hamster, read-out: Ratio IC50. The method, boiled down:
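IC50 against Chinese hamster ovary cells (cytotoxicity) was divided by IC50 against P. falciparum NF54. NF54 IC50 came from the lactate dehydrogenase assay, with chloroquine and artesunate as references.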

The subject of data set [4] is Plasmodium falciparum. Kind of data set: Potency index, ratio of fusidic acid IC50 to compound IC50 for chloroquine-sensitive Plasmodium falciparum NF54. In kind it is functional. The method, boiled down: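 Chloroquine-sensitive P. falciparum NF54 was tested with the lactate dehydrogenase assay, using chloroquine and artesunate as reference drugs. The index is fusidic acid's IC50 divided by the compound's IC50, both against NF54.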

The subject of data set [5] is CHO. Description: Cytotoxicity against CHO cells. It counts as cell-based. The note with it: Cricetulus griseus.
Data set [6] deals with Plasmodium falciparum. Description: Antiplasmodial activity against chloroquine-resistant Plasmodium falciparum K1 by [3H]hypoxanthine incorporation assay. In kind it is functional. Put shortly:
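Multidrug-resistant K1 strain of P. falciparum tested in vitro with a modified [3H]hypoxanthine incorporation assay. IC50 determined. Chloroquine and artesunate served as reference drugs in every experiment.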

As to `CC(=O)O[C@H]1C[C@@]2(C)[C@@H](C[C@@H](O)[C@H]3[C@@]4(C)CC[C@@H](O)[C@@H](C)[C@@H]4CC[C@@]32C)/C1=C(\CCC=C(C)C)C(=O)Oc1ccc2ccccc2c1`, the “Ratio IC50” value in data set [1] was 5 - 17; in data set [4] it was 4 - 49. Further, the values for the IC50 in data set [2], in data set [5] and in data set [6] were 3.2 µM, over 155 µM and 1.7 µM, respectively. In addition, the selectivity ratio in data set [3] was over 48.
`CC(=O)O[C@H]1C[C@@]2(C)[C@@H](C[C@@H](O)[C@H]3[C@@]4(C)CC[C@@H](O)[C@@H](C)[C@@H]4CC[C@@]32C)/C1=C(\CCC=C(C)C)C(=O)Oc1ccc(Cl)c(Cl)c1`: the “Ratio IC50” value was 5 - 17 in data set [1] and 4 - 49 in data set [4]. For the same compound, the IC50 stood at 3.6 µM in data set [2], 95 µM in data set [5] and 2.2 µM in data set [6]. Also, the selectivity ratio in data set [3] was found to be 26.
As for `CCCCCCCCCCCCOC(=O)/C(CCC=C(C)C)=C1\[C@@H](OC(C)=O)C[C@@]2(C)[C@H]1C[C@@H](O)[C@H]1[C@@]3(C)CC[C@@H](O)[C@@H](C)[C@@H]3CC[C@@]12C`, the values for the IC50 in data set [2], in data set [5] and in data set [6] were over 100 µM, over 146 µM and over 14.6 µM, respectively.
Take `CC(=O)O[C@H]1C[C@@]2(C)[C@@H](C[C@@H](O)[C@H]3[C@@]4(C)CC[C@@H](O)[C@@H](C)[C@@H]4CC[C@@]32C)/C1=C(\CCC=C(C)C)C(=O)Oc1ccc(Br)cc1`: the “Ratio IC50” value is on record as 12 - 14 in data set [1] and 20 - 28 in data set [4]. The IC50 in data set [2] stood at 2.1 µM; in data set [5], 95.3 µM; in data set [6] it was 1.6 µM. In data set [3], the selectivity ratio turned out to be 45.
Consider `CC(=O)O[C@H]1C[C@@]2(C)[C@@H](C[C@@H](O)[C@H]3[C@@]4(C)CC[C@@H](O)[C@@H](C)[C@@H]4CC[C@@]32C)/C1=C(\CCC=C(C)C)C(=O)Oc1ccc(F)cc1`, for which the “Ratio IC50” value in data set [1] is on record as 12 - 14; in data set [4] it was 20 - 28. For the same compound, the IC50 in data set [2] amounted to 2.9 µM; in data set [5], 79.4 µM; in data set [6], 1.4 µM. In addition, the selectivity ratio in data set [3] was 27.
Regarding `CC(=O)O[C@H]1C[C@@]2(C)[C@@H](C[C@@H](O)[C@H]3[C@@]4(C)CC[C@@H](O)[C@@H](C)[C@@H]4CC[C@@]32C)/C1=C(\CCC=C(C)C)C(=O)Oc1cc(C)ccc1C`, the “Ratio IC50” value is listed as 5 - 17 in data set [1] and 4 - 49 in data set [4]. Further, the IC50 in data set [2] was determined as 3 µM; in data set [5], 103 µM; in data set [6], 1.4 µM. Also, the selectivity ratio in data set [3] worked out at 34.
Regarding `CC(=O)O[C@H]1C[C@@]2(C)[C@@H](C[C@@H](O)[C@H]3[C@@]4(C)CC[C@@H](O)[C@@H](C)[C@@H]4CC[C@@]32C)/C1=C(\CCC=C(C)C)C(=O)Oc1cccc(Cl)c1`, the figures for the “Ratio IC50” value in data set [1] and in data set [4] were 5 - 17 and 4 - 49, respectively. The 50% inhibitory concentration (IC50) in data set [2] stood at 1.4 µM; in data set [5], 87.7 µM; in data set [6], 1.2 µM. The selectivity ratio in data set [3] was 63.
Regarding `CC(=O)O[C@H]1C[C@@]2(C)[C@@H](C[C@@H](O)[C@H]3[C@@]4(C)CC[C@@H](O)[C@@H](C)[C@@H]4CC[C@@]32C)/C1=C(\CCC=C(C)C)C(=O)Oc1ccc(Cl)cc1`, the results for the “Ratio IC50” value in data set [1] and in data set [4] were 12 - 14 and 20 - 28, respectively. For the same compound, the concentration for half-maximal inhibition (IC50) stood at 2.3 µM in data set [2], 71.6 µM in data set [5] and 1.4 µM in data set [6]. In data set [3], the selectivity ratio is 31.
For `COc1cccc(OC(=O)/C(CCC=C(C)C)=C2\[C@@H](OC(C)=O)C[C@@]3(C)[C@H]2C[C@@H](O)[C@H]2[C@@]4(C)CC[C@@H](O)[C@@H](C)[C@@H]4CC[C@@]23C)c1`, the “Ratio IC50” value is 5 - 17 in data set [1] and 4 - 49 in data set [4]. The half-maximal inhibitory concentration (IC50) was 1.8 µM in data set [2], 86.4 µM in data set [5] and 1.3 µM in data set [6]. The selectivity ratio in data set [3] amounted to 48.
As to `CC(=O)O[C@H]1C[C@@]2(C)[C@@H](C[C@@H](O)[C@H]3[C@@]4(C)CC[C@@H](O)[C@@H](C)[C@@H]4CC[C@@]32C)/C1=C(\CCC=C(C)C)C(=O)Oc1ccc(Cl)cc1Cl`, the entries for the “Ratio IC50” value in data set [1] and in data set [4] were 5 - 17 and 4 - 49, respectively. For the same compound, the 50% inhibitory concentration (IC50) in data set [2] worked out at 3.5 µM; in data set [5], 99.7 µM; in data set [6], 1.7 µM. Moreover, the selectivity ratio in data set [3] was determined as 28.
`CC(=O)O[C@H]1C[C@@]2(C)[C@@H](C[C@@H](O)[C@H]3[C@@]4(C)CC[C@@H](O)[C@@H](C)[C@@H]4CC[C@@]32C)/C1=C(\CCC=C(C)C)C(=O)Oc1ccc(C)cc1C`: the “Ratio IC50” value in data set [1] is 5 - 17; in data set [4], 4 - 49. In addition, the IC50 was 2.4 µM in data set [2], 98.9 µM in data set [5] and 1.4 µM in data set [6]. Besides, the selectivity ratio in data set [3] was determined as 41.
Turning to `CCCCCCCCCCCCCCOC(=O)/C(CCC=C(C)C)=C1\[C@@H](OC(C)=O)C[C@@]2(C)[C@H]1C[C@@H](O)[C@H]1[C@@]3(C)CC[C@@H](O)[C@@H](C)[C@@H]3CC[C@@]12C`, the results for the half-maximal inhibitory concentration (IC50) in data set [2], in data set [5] and in data set [6] were over 100 µM, over 140 µM and over 14 µM, respectively.
Consider `CCCCCCCCCCCCCCCCNC(=O)/C(CCC=C(C)C)=C1\[C@@H](OC(C)=O)C[C@@]2(C)[C@H]1C[C@@H](O)[C@H]1[C@@]3(C)CC[C@@H](O)[C@@H](C)[C@@H]3CC[C@@]12C`, for which the IC50 in data set [2] was over 100 µM; in data set [5] it was over 135 µM; in data set [6], over 13.5 µM.
`CCCCCCCCOC(=O)/C(CCC=C(C)C)=C1\[C@@H](OC(C)=O)C[C@@]2(C)[C@H]1C[C@@H](O)[C@H]1[C@@]3(C)CC[C@@H](O)[C@@H](C)[C@@H]3CC[C@@]12C`: the “Ratio IC50” value in data set [1] is 5 - 17; in data set [4], 4 - 49. Also, the IC50 in data set [2] was 4.6 µM; in data set [5] it was 92.4 µM; in data set [6], 1.6 µM. Also, in data set [3], the selectivity ratio worked out at 20.
On to `CC(=O)O[C@H]1C[C@@]2(C)[C@@H](C[C@@H](O)[C@H]3[C@@]4(C)CC[C@@H](O)[C@@H](C)[C@@H]4CC[C@@]32C)/C1=C(\CCC=C(C)C)C(=O)Oc1cccc(F)c1`, for which the results for the “Ratio IC50” value in data set [1] and in data set [4] were 5 - 17 and 4 - 49, respectively. Also, the IC50 turned out to be 2.6 µM in data set [2], 89.4 µM in data set [5] and 2 µM in data set [6]. The selectivity ratio in data set [3] is 34.
Regarding `CC(=O)O[C@H]1C[C@@]2(C)[C@@H](C[C@@H](O)[C@H]3[C@@]4(C)CC[C@@H](O)[C@@H](C)[C@@H]4CC[C@@]32C)/C1=C(\CCC=C(C)C)C(=O)Oc1cc(F)cc(F)c1`, the entries for the “Ratio IC50” value in data set [1] and in data set [4] were 5 - 17 and 4 - 49, respectively. For the same compound, the 50% inhibitory concentration (IC50) was found to be 4.7 µM in data set [2] and 96.7 µM in data set [5]. Also, the selectivity ratio in data set [3] worked out at 21.
For `CCCCCCCCCCCCNC(=O)/C(CCC=C(C)C)=C1\[C@@H](OC(C)=O)C[C@@]2(C)[C@H]1C[C@@H](O)[C@H]1[C@@]3(C)CC[C@@H](O)[C@@H](C)[C@@H]3CC[C@@]12C`, the “Ratio IC50” value in data set [1] is listed as 5 - 17; in data set [4] it was 4 - 49. Moreover, the IC50 in data set [2] was 1.2 µM; in data set [5], over 146 µM; in data set [6], 1.5 µM. In addition, in data set [3], the selectivity ratio is over 122.
As for `CC(=O)O[C@H]1C[C@@]2(C)[C@@H](C[C@@H](O)[C@H]3[C@@]4(C)CC[C@@H](O)[C@@H](C)[C@@H]4CC[C@@]32C)/C1=C(\CCC=C(C)C)C(=O)Oc1cccc(Br)c1`, the “Ratio IC50” value in data set [1] is 5 - 17; in data set [4], 4 - 49. Also, the 50% inhibitory concentration (IC50) in data set [2] came out at 2.6 µM; in data set [5] it was 98.3 µM; in data set [6] it was 1.6 µM. Moreover, the selectivity ratio in data set [3] turned out to be 38.
For `CC(=O)O[C@H]1C[C@@]2(C)[C@@H](C[C@@H](O)[C@H]3[C@@]4(C)CC[C@@H](O)[C@@H](C)[C@@H]4CC[C@@]32C)/C1=C(\CCC=C(C)C)C(=O)Oc1cc(Cl)cc(Cl)c1`, the “Ratio IC50” value in data set [1] is on record as 5 - 17; in data set [4] it was 4 - 49. In addition, the half-inhibitory concentration (IC50) in data set [2] was found to be 2 µM; in data set [5] it was 81.9 µM; in data set [6], 1.1 µM. For the same compound, in data set [3], the selectivity ratio is 41.
`CCCCOC(=O)/C(CCC=C(C)C)=C1\[C@@H](OC(C)=O)C[C@@]2(C)[C@H]1C[C@@H](O)[C@H]1[C@@]3(C)CC[C@@H](O)[C@@H](C)[C@@H]3CC[C@@]12C`: the “Ratio IC50” value in data set [1] is on record as 5 - 17; in data set [4] it was 4 - 49. In addition, the half-inhibitory concentration (IC50) was 2.9 µM in data set [2], 37.4 µM in data set [5] and 1.5 µM in data set [6]. Moreover, the selectivity ratio in data set [3] amounted to 13.
Take `CCCCCCCCCCCCCCCCOC(=O)/C(CCC=C(C)C)=C1\[C@@H](OC(C)=O)C[C@@]2(C)[C@H]1C[C@@H](O)[C@H]1[C@@]3(C)CC[C@@H](O)[C@@H](C)[C@@H]3CC[C@@]12C`: the half-inhibitory concentration (IC50) in data set [2] was over 100 µM; in data set [5], over 135 µM; in data set [6], over 13.5 µM.
Regarding `C[C@H]1[C@H](OC(=O)CCC(=O)O)O[C@@H]2O[C@@]3(C)CC[C@H]4[C@H](C)CC[C@@H]1[C@@]24OO3` [ARTESUNATE], the IC50 was 0.0093 µM in data set [2] and 0.0026 µM in data set [6].
In the case of `CC[C@H]1CN2CCc3cc(OC)c(OC)cc3[C@@H]2C[C@@H]1C[C@H]1NCCc2cc(OC)c(OC)cc21` [EMETINE], the IC50 in data set [5] amounted to 0.178 µM.

The term IC50 denotes the concentration at which inhibition is half-maximal.
